Activity and MIC90 data for nine compounds are collected here from ChEMBL document CHEMBL1140578, “Solid-phase synthesis and biological evaluation of a uridinyl branched peptide urea library” (2007).

The test system of one test is Bacillus anthracis. Put plainly: Antimicrobial activity against Bacillus anthracis Sterne. Format: functional, organism-based.
In test [1] the test system is Mycobacterium tuberculosis. The test is described as follows: Antituberculosis activity against Mycobacterium tuberculosis H37Rv by micro-broth dilution method. Format: functional. In outline: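 M. tuberculosis H37Rv grown in Middlebrook 7H9 ADC medium and tested by microbroth dilution per CLSI guidelines, with 2×10^4 bacteria per well. Compounds were dissolved and diluted in DMSO (4 μl into 196 μl). The primary screen used 20, 10 and 5 μg/ml based on recovered yield. Resynthesized compounds were run as 1:1 serial dilutions from 200 to 1.56 μg/ml to give MIC90. Controls were no drug and isoniazid.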
A general note: Dilution methods test growth across graded concentrations, often in twofold steps.

The next test concerns Escherichia coli. Put plainly: Antimicrobial activity against Escherichia coli K12. Format: functional, organism-based.
The test system of the next test is Bacillus subtilis. Put plainly: Antimicrobial activity against Bacillus subtilis. In kind it is functional, organism-based.
The test system of the next test is Enterococcus faecalis. The test is described as follows: Antimicrobial activity against Enterococcus faecalis. Format: functional, organism-based.
The subject of a further test is Staphylococcus aureus. Put plainly: Antimicrobial activity against methicillin-susceptible Staphylococcus aureus. Format: functional, organism-based.

≈ marks a conversion by molar mass, not a printed value. Calls of active or inactive are those of the source. The calls are words filed in the database; no cut-off is given here.

Regarding `COc1ccc(NC(=O)N[C@@H](Cc2c[nH]c3ccccc23)C(=O)N[C@@H](CNC(=O)[C@@H](N)Cc2c[nH]c3ccccc23)C(=O)NC[C@H]2O[C@@H](n3ccc(=O)[nH]c3=O)[C@H](O)[C@@H]2O)cc1`, the result with Bacillus anthracis, with Escherichia coli, in the test on Bacillus subtilis, with Enterococcus faecalis and in the test on Staphylococcus aureus was inactive. Besides, in test [1], the MIC90 worked out at 12.5 µg/mL (≈ 14.7 µM).

As to `CC(=O)c1cccc(NC(=O)N[C@@H](Cc2c[nH]c3ccccc23)C(=O)N[C@@H](CNC(=O)[C@@H](N)Cc2c[nH]c3ccccc23)C(=O)NC[C@H]2O[C@@H](n3ccc(=O)[nH]c3=O)[C@H](O)[C@@H]2O)c1`, the outcome in the test on Bacillus anthracis, in the test on Escherichia coli, in the test on Bacillus subtilis, with Enterococcus faecalis and with Staphylococcus aureus was inactive. The MIC90 in test [1] is 50 µg/mL (≈ 57.9 µM).

In the case of `COc1ccc(NC(=O)N[C@@H](Cc2ccc(O)cc2)C(=O)N[C@@H](CNC(=O)[C@@H](N)Cc2ccc([N+](=O)[O-])cc2)C(=O)NC[C@H]2O[C@@H](n3ccc(=O)[nH]c3=O)[C@H](O)[C@@H]2O)cc1`, the outcome in the test with Bacillus anthracis, in the test on Escherichia coli, with Bacillus subtilis, in the test with Enterococcus faecalis and with Staphylococcus aureus was inactive. The compound also yielded an MIC90 in test [1] of 12.5 µg/mL (≈ 15 µM).

Turning to `CSCC[C@H](NC(=O)NCCc1ccccc1)C(=O)N[C@@H](CNC(=O)[C@@H](N)Cc1ccc([N+](=O)[O-])cc1)C(=O)NC[C@H]1O[C@@H](n2ccc(=O)[nH]c2=O)[C@H](O)[C@@H]1O`, the result in the test on Bacillus anthracis, with Escherichia coli, in the test with Bacillus subtilis, in the test with Enterococcus faecalis and with Staphylococcus aureus was inactive. In test [1], this compound had an MIC90 of 100 µg/mL (≈ 125 µM).

Turning to `CCCCCCNC(=O)N[C@@H](Cc1ccc(O)cc1)C(=O)N[C@@H](CNC(=O)[C@@H](N)Cc1c[nH]c2ccccc12)C(=O)NC[C@H]1O[C@@H](n2ccc(=O)[nH]c2=O)[C@H](O)[C@@H]1O`, the outcome in the test on Bacillus anthracis, with Escherichia coli, in the test with Bacillus subtilis, with Enterococcus faecalis and in the test on Staphylococcus aureus was inactive. The MIC90 in test [1] came out at 12.5 µg/mL (≈ 15.5 µM).

Consider `N[C@@H](Cc1c[nH]c2ccccc12)C(=O)NC[C@H](NC(=O)[C@H](Cc1c[nH]c2ccccc12)NC(=O)NCCc1ccccc1)C(=O)NC[C@H]1O[C@@H](n2ccc(=O)[nH]c2=O)[C@H](O)[C@@H]1O`, for which the outcome in the test with Bacillus anthracis, with Escherichia coli, in the test on Bacillus subtilis, in the test with Enterococcus faecalis and in the test on Staphylococcus aureus was inactive. This compound also had an MIC90 in test [1] of 50 µg/mL (≈ 58.9 µM).

Consider `CC(=O)c1cccc(NC(=O)N[C@@H](Cc2c[nH]c3ccccc23)C(=O)N[C@@H](CNC(=O)[C@@H](N)CC(N)=O)C(=O)NC[C@H]2O[C@@H](n3ccc(=O)[nH]c3=O)[C@H](O)[C@@H]2O)c1`, for which the outcome with Bacillus anthracis, with Escherichia coli, in the test on Bacillus subtilis, in the test on Enterococcus faecalis and with Staphylococcus aureus was inactive. The compound further came in with an MIC90 in test [1] greater than 200 µg/mL.

Consider `CCCCCCNC(=O)N[C@@H](Cc1c[nH]c2ccccc12)C(=O)N[C@@H](CNC(=O)[C@@H](N)Cc1c[nH]c2ccccc12)C(=O)NC[C@H]1O[C@@H](n2ccc(=O)[nH]c2=O)[C@H](O)[C@@H]1O`, for which the outcome in the test on Bacillus anthracis, in the test with Escherichia coli, in the test with Bacillus subtilis, in the test with Enterococcus faecalis and in the test with Staphylococcus aureus was inactive. The compound further came in with an MIC90 in test [1] of 25 µg/mL (≈ 30.2 µM).

As to `CCCNC(=O)N[C@@H](Cc1c[nH]c2ccccc12)C(=O)N[C@@H](CNC(=O)[C@@H](N)Cc1c[nH]c2ccccc12)C(=O)NC[C@H]1O[C@@H](n2ccc(=O)[nH]c2=O)[C@H](O)[C@@H]1O`, the result in the test on Bacillus anthracis, in the test on Escherichia coli, in the test on Bacillus subtilis, with Enterococcus faecalis and in the test with Staphylococcus aureus was inactive. For the same compound, in test [1], the MIC90 came to 100 µg/mL (≈ 127 µM).

What is called MIC90 is an inhibitory concentration at the 90% level, which refers to growth in some studies and to a panel of isolates in others.
